Data published in publication PMC5615838 (Toxicology Reports, 2016).

How the values were obtained:
[1] = system: GPCRs, ion channels, nuclear receptors, transporters; assay: lead profiling receptor screen; type: binding; settings: 10 μM
hERG = hERG (Homo sapiens, UniProt Q12809); assay: hERG electrophysiology; type: cell-based
CYP1A2 = biological target: T1, CYP1A2 (Homo sapiens, UniProt P05177); assay: CYP inhibition, LC–MS/MS assay in human liver microsomes; type: in vitro ADME; settings: pooled human liver microsomes, probe phenacetin
T1 sequence (P05177 1-516): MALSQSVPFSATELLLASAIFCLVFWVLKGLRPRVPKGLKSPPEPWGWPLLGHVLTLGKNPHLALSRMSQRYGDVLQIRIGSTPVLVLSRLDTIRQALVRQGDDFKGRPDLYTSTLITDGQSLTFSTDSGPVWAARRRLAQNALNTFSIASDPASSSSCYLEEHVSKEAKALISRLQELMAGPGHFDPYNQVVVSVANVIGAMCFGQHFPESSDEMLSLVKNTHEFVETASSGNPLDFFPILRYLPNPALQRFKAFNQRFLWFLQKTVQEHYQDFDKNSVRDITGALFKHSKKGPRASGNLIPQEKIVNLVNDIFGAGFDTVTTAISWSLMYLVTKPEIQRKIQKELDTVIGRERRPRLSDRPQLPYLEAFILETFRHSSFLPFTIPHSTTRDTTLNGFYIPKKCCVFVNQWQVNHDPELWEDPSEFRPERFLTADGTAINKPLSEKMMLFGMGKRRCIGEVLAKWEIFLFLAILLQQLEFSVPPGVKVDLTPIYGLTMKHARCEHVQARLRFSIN
Procedure, shortened: (§1)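 Follow-up CYP panel in pooled human liver microsomes with CYP-specific probe substrates; CYP-specific metabolites quantified by LC-MS/MS. Test compound at 10 μM. Percent inhibition reported.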

CYP2C9 = CYP2C9 (Homo sapiens, UniProt P11712); assay: as above; type: in vitro ADME; settings: pooled human liver microsomes, probe tolbutamide
Chain of CYP2C9 (P11712 whole entry): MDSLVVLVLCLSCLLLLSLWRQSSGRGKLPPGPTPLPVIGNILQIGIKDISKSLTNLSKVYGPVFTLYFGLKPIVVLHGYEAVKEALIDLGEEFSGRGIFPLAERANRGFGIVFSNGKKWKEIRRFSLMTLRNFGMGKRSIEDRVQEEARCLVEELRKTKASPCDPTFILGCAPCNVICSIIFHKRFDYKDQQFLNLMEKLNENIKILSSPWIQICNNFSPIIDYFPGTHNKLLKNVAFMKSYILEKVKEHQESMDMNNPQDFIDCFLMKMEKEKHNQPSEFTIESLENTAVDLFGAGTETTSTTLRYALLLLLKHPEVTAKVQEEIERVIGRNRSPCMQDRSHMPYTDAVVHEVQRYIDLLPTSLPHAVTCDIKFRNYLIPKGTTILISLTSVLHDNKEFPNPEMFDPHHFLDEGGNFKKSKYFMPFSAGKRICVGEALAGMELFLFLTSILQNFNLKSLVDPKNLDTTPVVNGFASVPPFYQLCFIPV
Procedure, shortened: as §1

CYP2C19 = CYP2C19 (Homo sapiens, UniProt P33261); assay: as above; type: in vitro ADME; settings: pooled human liver microsomes, probe S-mephenytoin
Chain of CYP2C19 (P33261 whole entry): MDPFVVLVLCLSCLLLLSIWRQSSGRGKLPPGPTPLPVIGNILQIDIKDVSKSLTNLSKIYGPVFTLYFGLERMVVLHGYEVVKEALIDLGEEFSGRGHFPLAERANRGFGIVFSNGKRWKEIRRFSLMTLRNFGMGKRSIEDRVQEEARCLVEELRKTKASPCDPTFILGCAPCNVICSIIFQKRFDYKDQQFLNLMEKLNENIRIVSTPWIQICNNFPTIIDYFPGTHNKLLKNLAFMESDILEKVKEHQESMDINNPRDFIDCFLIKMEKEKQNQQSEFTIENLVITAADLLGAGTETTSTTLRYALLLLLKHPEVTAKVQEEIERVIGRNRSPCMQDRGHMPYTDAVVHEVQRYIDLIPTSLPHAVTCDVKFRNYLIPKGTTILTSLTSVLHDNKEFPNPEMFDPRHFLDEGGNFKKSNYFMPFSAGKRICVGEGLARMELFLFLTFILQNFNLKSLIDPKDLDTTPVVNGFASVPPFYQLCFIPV
Procedure, shortened: as §1

CYP2D6 = CYP2D6 (Homo sapiens, UniProt P10635); assay: as above; type: in vitro ADME; settings: pooled human liver microsomes, probe bufuralol
Chain of CYP2D6 (P10635 whole entry): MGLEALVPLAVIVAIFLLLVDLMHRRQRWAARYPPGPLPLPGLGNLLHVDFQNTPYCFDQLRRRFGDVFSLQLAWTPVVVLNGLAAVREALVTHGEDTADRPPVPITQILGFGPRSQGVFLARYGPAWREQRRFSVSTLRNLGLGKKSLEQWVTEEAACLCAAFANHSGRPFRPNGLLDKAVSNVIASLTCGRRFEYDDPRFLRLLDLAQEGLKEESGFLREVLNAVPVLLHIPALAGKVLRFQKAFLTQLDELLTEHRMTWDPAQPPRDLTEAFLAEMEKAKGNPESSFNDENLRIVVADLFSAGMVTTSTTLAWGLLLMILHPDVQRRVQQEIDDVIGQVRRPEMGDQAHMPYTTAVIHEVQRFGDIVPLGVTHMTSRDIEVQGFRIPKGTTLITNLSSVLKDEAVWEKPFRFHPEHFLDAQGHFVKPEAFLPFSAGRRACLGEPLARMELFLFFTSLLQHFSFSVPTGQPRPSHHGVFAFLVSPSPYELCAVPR
Procedure, shortened: as §1

[2] = in vitro metabolism in human liver microsomes; type: in vitro ADME; settings: 50 μM, 120 min
[3] = in vitro metabolism in rat liver microsomes; type: in vitro ADME; settings: 50 μM, 120 min
[4] = pharmacokinetics and oral bioavailability of S6821; type: in vivo, rat
[5] = system: S. typhimurium strains TA98, TA100, TA1535, TA1537 and E. coli strain WP2 uvrA; assay: bacterial reverse mutation test; type: cell-based, Salmonella typhimurium, Escherichia coli; settings: 50–5000 μg/plate, plate incorporation and pre-incubation, ±S9
[6] = 28-day dose-range finding toxicity study, diet; type: in vivo, rat; settings: 28 days
Procedure, shortened: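 Crl:CD(SD) rats, 5/sex/group, fed test compound in the diet at 10, 30 or 100 mg/kg bw/day for 28 days, with a vehicle-diet control group of 5/sex. Assessed survival, clinical signs, body weight, food consumption, hematology, clinical chemistry, organ weights and gross pathology. Livers examined microscopically in the 0 and 100 mg/kg bw/day groups.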

[7] = 90-day subchronic toxicity study, diet; type: in vivo, rat
Procedure, shortened: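 Sprague-Dawley Crl:CD(SD) rats, 20/sex/group, received test compound continuously in the diet at 0, 10, 30 or 100 mg/kg bw/day for 90 consecutive days. Body-weight gain and food consumption were monitored. Clinical signs were recorded throughout treatment.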

[8] = dose range-finding developmental toxicity study; type: in vivo, rat; settings: 125, 250, 500, 1000 mg/kg bw/day oral gavage, gestation days 6-20
[9] = JECFA SPET dietary exposure estimate; design: species or system human; settings: 28- and 90-day toxicology studies
[10] = biological target: human bitter receptor hTAS2R8; settings: antagonist; cited from earlier work
[11] = male, Sprague-Dawley, rat, plasma, iv, 1 mg/kg
[12] = male, Sprague-Dawley, rat, plasma, po, 10 mg/kg
[13] = male, Sprague-Dawley, rat, plasma, po, 30 mg/kg
[14] = male, Sprague-Dawley, rat, plasma, po, 100 mg/kg

Chain of hERG (Q12809 whole entry): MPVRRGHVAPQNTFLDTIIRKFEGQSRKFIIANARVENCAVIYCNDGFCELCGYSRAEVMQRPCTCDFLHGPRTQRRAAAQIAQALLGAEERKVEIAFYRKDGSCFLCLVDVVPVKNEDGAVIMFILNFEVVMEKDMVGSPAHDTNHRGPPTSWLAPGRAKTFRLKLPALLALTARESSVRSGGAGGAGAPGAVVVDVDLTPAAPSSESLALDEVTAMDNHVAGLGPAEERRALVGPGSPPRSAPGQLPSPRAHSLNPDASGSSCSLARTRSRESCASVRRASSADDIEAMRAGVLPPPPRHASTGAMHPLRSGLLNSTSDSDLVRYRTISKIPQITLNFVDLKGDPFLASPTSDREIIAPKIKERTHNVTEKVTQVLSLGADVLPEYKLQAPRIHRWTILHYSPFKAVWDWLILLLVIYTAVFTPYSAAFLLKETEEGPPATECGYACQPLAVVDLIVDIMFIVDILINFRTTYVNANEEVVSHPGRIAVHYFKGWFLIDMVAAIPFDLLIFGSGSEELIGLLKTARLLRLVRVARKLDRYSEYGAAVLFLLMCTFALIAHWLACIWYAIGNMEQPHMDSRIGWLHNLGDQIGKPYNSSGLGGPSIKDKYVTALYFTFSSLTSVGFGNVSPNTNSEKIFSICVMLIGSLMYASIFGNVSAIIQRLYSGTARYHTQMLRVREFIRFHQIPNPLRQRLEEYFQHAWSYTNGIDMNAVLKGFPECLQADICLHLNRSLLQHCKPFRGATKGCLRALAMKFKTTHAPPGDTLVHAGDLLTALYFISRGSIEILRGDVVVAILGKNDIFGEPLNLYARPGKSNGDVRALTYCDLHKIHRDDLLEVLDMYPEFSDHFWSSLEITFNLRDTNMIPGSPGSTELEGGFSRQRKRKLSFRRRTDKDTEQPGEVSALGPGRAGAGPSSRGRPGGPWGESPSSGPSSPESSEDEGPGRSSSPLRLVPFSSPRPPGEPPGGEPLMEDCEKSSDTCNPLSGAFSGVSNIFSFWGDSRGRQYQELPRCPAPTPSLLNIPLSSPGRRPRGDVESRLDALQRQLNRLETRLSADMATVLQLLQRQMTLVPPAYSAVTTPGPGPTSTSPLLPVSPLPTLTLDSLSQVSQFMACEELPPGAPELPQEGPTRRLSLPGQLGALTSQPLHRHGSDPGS

## Cc1noc(C)c1Cn1cc(N2C(=O)CN(Cc3cccc(O)c3)C2=O)cn1 [S6821, 3-(1-((3,5-dimethylisoxazol-4-yl)methyl)-1H-pyrazol-4-yl)-1-(3-hydroxybenzyl)imidazolidine-2,4-dione]
[1]
  significant responses (≥50% inhibition or stimulation): No significant responses
hERG
  inhibition at 10 µM: < 10%
CYP1A2
  inhibition at 10 µM: 18%
CYP2C9
  inhibition at 10 µM: -3%
CYP2C19
  inhibition at 10 µM: 8%
CYP2D6
  inhibition at 10 µM: -2%
[2]
  parent S6821 remaining, peak area % of time 0: 75%
[3]
  parent S6821 remaining, peak area % of time 0: 56%
[4]; iv 1.0 mg/kg bw S6821
  AUC0-last/dose: 161 ng·h/mL/mg/kg
[4]; iv, body water 668 mL/kg
  Vss, times the total body water volume in the rat: 0.84 times
[4]; iv, hepatic blood flow 55.2 mL/min/kg
  CL as % of hepatic blood flow in the rat: 190%
[4]; [11]
  AUC(0-t): 161 ng·h/mL
  Cmax: 619 ng/mL
  Tmax: 4.8 min
  Vd: 0.563 L/kg
  clearance: 105 mL/min/kg
  half-life: 6 min
[4]; [12]
  AUC(0-t): 28 ng·h/mL
  Cmax: 12.3 ng/mL
  Tmax: 30 min
  bioavailability: 1.74%
  half-life: 120 min
[4]; [13]
  AUC(0-t): 201 ng·h/mL
  Cmax: 38.5 ng/mL
  Tmax: 30 min
  bioavailability: 4.16%
  half-life: 426 min
[4]; [14]
  AUC(0-t): 410 ng·h/mL
  Cmax: 68.1 ng/mL
  Tmax: 30 min
  bioavailability: 2.55%
  half-life: 258 min
[4]; oral gavage 10 mg/kg bw S6821
  AUC0-last/dose: 2.80 ng·h/mL/mg/kg
[4]; oral gavage 30 mg/kg bw S6821
  AUC0-last/dose: 6.70 ng·h/mL/mg/kg
[4]; oral gavage 100 mg/kg bw S6821
  AUC0-last/dose: 4.10 ng·h/mL/mg/kg
[5]
  Reverse mutation (in vitro), Result: Negative
[6]; 10, 30, 100 mg/kg bw/day food ad-mix, male & female
  MTD: > 100 mg/kg bw/day
[6]; up to 100 mg/kg bw/day
  Findings: No test-article related findings
[7]; 10, 30, 100 mg/kg bw/day food ad-mix, 90 days, both sexes
  NOAEL: 100 mg/kg bw/day
[7]; 90 days, females
  NOEL: 100 mg/kg bw/day
[7]; 90 days, males
  NOEL: 30 mg/kg bw/day
[7]; males, 100 mg/kg bw/day, week 12, second half of 1-hour recording
  Motor activity scores: slightly higher than those of controls
[7]; up to 100 mg/kg bw/day, 90 days
  Findings: No test-article related findings
[8]
  Findings: No maternal toxicity or effect on intrauterine growth up to 1000 mg/kg bw/day
[9]
  NOAEL of 100 mg/kg bw/day as multiple of estimated dietary exposure: 1500 times
[10]
  IC50: 35 nM
